Laboratory results as given in ChEMBL document CHEMBL1122179, “1-(alkylamino)isochromans: hypotensives with peripheral and central activities” (J Med Chem, 1982).
Blank lines part the entries; values can stand above or below the compound they belong to.

Experiments:
Rattus norvegicus [1] = experiment: Delta BP refers to oral hypotensive activity of compound which is evaluated at 4 hr and 24 hr in restrained, normotensive conscious rats at a dose of 50 mg/kg; -13/-10; format: functional
Summary of the method: (§1)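 Female Sprague-Dawley rats, normotensive, restrained in a towel. Blood pressure was read directly via chronic indwelling aortic cannulas exteriorized at the nape, before and 4 and 24 h after an oral dose suspended in carboxymethylcellulose (10 mL/kg). Values from two animals were averaged at each time; a mean change of at least 5 mmHg was taken as significant (p < 0.05).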

Rattus norvegicus [2] = experiment: Delta BP refers to oral hypotensive activity of compound which is evaluated at 4 hr and 24 hr in restrained, normotensive conscious rats at a dose of 50 mg/kg; -11/-16; format: functional; summary of the method: as §1
Rattus norvegicus [3] = experiment: Delta BP refers to oral hypotensive activity of compound which is evaluated at 4 hr and 24 hr in restrained, normotensive conscious rats at a dose of 50 mg/kg; -17/-9; format: functional; summary of the method: as §1
Rattus norvegicus [4] = experiment: Delta BP refers to oral hypotensive activity of compound which is evaluated at 4 hr and 24 hr in restrained, normotensive conscious rats at a dose of 50 mg/kg; -17/-20; format: functional; summary of the method: as §1
Rattus norvegicus [5] = experiment: Delta BP refers to oral hypotensive activity of compound which is evaluated at 4 hr and 24 hr in restrained, normotensive conscious rats at a dose of 50 mg/kg; -19/-19; format: functional; summary of the method: as §1
Rattus norvegicus [6] = experiment: Delta BP refers to oral hypotensive activity of compound which is evaluated at 4 hr and 24 hr in restrained, normotensive conscious rats at a dose of 50 mg/kg; -16/-10; format: functional; conditions: dose 15 mg/kg, in the assay text read “dose of 15 mg/kg” for “dose of 50 mg/kg”; summary of the method: as §1
Rattus norvegicus [7] = experiment: Delta BP refers to oral hypotensive activity of compound which is evaluated at 4 hr and 24 hr in restrained, normotensive conscious rats at a dose of 50 mg/kg; -24/-5; format: functional; summary of the method: as §1
[8] = molecular target: T1, Adrenergic receptor alpha-2 (Rattus norvegicus, UniProt P22086+P19328+P22909); experiment: Compound was tested for the inhibition of [3H]clonidine binding Alpha-2 adrenergic receptor of crude rat brain membrane
T1 sequence (P22086 whole entry): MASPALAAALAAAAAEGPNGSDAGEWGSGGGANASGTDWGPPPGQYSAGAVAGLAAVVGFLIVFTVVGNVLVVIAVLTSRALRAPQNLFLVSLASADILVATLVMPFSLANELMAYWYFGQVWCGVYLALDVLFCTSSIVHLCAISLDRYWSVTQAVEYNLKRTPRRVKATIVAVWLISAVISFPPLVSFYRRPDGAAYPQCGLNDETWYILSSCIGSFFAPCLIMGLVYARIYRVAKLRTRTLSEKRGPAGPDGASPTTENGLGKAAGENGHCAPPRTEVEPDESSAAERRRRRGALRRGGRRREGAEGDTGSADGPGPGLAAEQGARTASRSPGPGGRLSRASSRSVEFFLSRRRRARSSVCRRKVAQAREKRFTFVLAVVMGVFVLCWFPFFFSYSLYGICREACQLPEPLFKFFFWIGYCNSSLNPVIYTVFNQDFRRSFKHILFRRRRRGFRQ
T1 sequence (P19328 whole entry): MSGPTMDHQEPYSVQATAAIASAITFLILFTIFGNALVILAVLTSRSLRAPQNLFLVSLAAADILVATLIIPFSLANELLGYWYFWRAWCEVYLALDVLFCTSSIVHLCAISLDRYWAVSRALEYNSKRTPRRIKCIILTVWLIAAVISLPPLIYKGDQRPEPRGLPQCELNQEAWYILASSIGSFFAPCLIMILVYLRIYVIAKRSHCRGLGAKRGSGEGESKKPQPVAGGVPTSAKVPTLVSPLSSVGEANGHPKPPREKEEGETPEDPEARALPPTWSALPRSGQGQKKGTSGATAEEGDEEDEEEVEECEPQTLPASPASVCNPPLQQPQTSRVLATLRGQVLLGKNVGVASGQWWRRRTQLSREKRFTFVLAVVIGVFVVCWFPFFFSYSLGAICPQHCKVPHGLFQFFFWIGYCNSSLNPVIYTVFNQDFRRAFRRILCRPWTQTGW
T1 sequence (P22909 whole entry): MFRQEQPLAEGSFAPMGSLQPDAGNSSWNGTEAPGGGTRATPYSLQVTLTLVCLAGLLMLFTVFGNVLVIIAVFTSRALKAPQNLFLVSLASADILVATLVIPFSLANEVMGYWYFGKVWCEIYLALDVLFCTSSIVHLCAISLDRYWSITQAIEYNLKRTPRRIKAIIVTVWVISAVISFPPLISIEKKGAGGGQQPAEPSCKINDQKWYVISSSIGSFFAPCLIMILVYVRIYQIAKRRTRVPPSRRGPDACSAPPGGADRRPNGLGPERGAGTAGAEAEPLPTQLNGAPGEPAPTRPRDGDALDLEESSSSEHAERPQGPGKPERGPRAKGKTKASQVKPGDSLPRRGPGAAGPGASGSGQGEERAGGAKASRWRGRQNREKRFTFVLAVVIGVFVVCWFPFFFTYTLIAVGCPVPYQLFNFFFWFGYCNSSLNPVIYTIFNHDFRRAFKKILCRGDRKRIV

[9] = molecular target: T2, Adrenergic receptor alpha-1 (Rattus norvegicus, UniProt P15823+P23944+P43140); experiment: Compound was tested for the inhibition of [3H]prazosin binding […] adrenergic receptor of crude rat brain membrane.
T2 sequence (P15823 whole entry): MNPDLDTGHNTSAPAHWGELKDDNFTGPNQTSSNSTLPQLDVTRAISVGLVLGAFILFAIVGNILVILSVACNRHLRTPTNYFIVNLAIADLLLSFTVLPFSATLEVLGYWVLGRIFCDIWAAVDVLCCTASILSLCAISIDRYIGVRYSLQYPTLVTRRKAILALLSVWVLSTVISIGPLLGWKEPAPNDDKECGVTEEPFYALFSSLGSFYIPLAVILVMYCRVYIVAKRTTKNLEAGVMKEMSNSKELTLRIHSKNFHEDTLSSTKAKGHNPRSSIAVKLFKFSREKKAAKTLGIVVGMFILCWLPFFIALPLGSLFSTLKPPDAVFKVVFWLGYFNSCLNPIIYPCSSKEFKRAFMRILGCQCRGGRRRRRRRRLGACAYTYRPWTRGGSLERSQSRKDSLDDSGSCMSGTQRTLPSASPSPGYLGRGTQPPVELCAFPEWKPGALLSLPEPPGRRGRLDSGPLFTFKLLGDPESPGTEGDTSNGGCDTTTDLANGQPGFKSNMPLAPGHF
T2 sequence (P23944 whole entry): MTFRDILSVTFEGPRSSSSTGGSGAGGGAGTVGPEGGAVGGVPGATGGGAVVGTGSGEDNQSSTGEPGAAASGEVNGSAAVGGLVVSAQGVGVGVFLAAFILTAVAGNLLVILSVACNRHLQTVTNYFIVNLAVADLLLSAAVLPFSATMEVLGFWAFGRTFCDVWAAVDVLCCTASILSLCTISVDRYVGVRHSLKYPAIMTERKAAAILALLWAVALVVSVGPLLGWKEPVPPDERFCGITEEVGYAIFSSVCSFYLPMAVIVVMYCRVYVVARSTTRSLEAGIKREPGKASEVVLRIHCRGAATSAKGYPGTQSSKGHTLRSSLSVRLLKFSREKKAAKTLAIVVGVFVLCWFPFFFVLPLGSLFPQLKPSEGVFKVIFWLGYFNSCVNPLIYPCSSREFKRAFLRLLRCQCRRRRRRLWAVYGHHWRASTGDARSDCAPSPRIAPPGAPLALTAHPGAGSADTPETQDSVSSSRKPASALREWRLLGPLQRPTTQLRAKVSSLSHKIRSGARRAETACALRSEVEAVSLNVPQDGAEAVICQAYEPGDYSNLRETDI
T2 sequence (P43140 whole entry): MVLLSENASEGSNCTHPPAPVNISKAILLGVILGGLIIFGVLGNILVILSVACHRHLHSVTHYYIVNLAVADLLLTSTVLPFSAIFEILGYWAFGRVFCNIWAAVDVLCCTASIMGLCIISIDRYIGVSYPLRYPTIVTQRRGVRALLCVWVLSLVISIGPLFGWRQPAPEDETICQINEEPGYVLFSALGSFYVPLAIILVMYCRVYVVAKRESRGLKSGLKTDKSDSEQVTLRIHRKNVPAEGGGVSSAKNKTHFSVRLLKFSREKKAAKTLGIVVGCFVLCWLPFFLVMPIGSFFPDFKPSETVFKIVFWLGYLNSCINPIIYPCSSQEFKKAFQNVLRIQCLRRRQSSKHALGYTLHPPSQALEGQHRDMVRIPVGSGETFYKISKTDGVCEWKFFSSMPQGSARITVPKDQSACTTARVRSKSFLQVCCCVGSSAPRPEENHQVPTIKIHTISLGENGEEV

Rattus norvegicus [10] = experiment: Delta BP refers to oral hypotensive activity of compound which is evaluated at 4 hr and 24 hr in restrained, normotensive conscious rats at a dose of 50 mg/kg; 1/0; format: functional; summary of the method: as §1

Compound: COc1cc2c(cc1OC)C(CCN1CCN(c3ccccc3)CC1)OCC2 (stereo not given)
- Delta blood pressure (Rattus norvegicus [1]): -13 mmHg

Compound: COc1cc2c(cc1OC)C(C)(CCCN1CCN(c3ccccn3)CC1)OCC2 (stereo not given)
- Delta blood pressure (Rattus norvegicus [2]): -11 mmHg

Compound: COc1cc2c(cc1OC)C(C)(CCN1CCN(c3ccccc3)CC1)OCC2 (stereo not given)
- Delta blood pressure (Rattus norvegicus [3]): -17 mmHg

Compound: COc1cc2c(cc1OC)C(CCN1CCN(c3ccccc3C)CC1)OC(C)(C)C2 (stereo not given)
- Delta blood pressure (Rattus norvegicus [4]): -17 mmHg

Compound: COc1cc2c(cc1OC)C(CCCN1CCN(c3ccccc3)CC1)(c1ccc(F)cc1)OCC2 (stereo not given)
- Delta blood pressure (Rattus norvegicus [5]): -19 mmHg
- Delta blood pressure (Rattus norvegicus [6]): -16 mmHg

Compound: COc1cc2c(cc1OC)C(CN1CCN(c3ccccc3C)CC1)OCC2 (stereo not given)
- Delta blood pressure (Rattus norvegicus [7]): -24 mmHg

- Ki [8]: 307 nM
- Ki [9]: 4 nM
Compound: COc1cc2c(cc1OC)C(CCN1CCN(c3ccc(F)cc3)CC1)OCCC2 (stereo not given)

Compound: COc1cc2c(cc1OC)C(CCN1CCN(c3cccc(Cl)c3)CC1)OCC2 (stereo not given)
- Delta blood pressure (Rattus norvegicus [10]): 1 mmHg
